Reference: ChEMBL document CHEMBL1135509 (J Med Chem, 2002)

How the values were obtained:
[1] = biological target: T1, Sodium-dependent dopamine transporter (Rattus norvegicus, UniProt P23977); experiment: Inhibition of high affinity uptake of [3H]-DA by dopamine transporter in nerve endings obtained from rat brain.
Method in brief: (§1)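 Reuptake inhibition reported as Ki; values are mean ± standard error of at least three experiments.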

[2] = biological target: Norepinephrine transporter (Rattus norvegicus, UniProt Q9WTR4); experiment: Inhibition of high affinity uptake of [3H]NE by norepinephrine transporter in nerve endings obtained from rat brain.; method in brief: as §1
[3] = biological target: Sodium-dependent serotonin transporter (Rattus norvegicus, UniProt P31652); experiment: Inhibition of high affinity uptake of [3H]5-HT by serotonin transporter in nerve endings obtained from rat brain.; method in brief: as §1
[4] = biological target: Monoamine transporters; serotonin & dopamine (Rattus norvegicus) (UniProt P31652+P23977); experiment: Ratio of Ki at 5-HT transporter and Ki at dopamine transporter.; assay type: protein assay
Method in brief: (§2)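 Selectivity ratio calculated from Ki values measured in the monoamine reuptake assays, each Ki being the mean ± standard error of at least three experiments.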

[5] = biological target: Monoamine transporters; Norepininephrine & dopamine (Rattus norvegicus) (UniProt P23977+Q9WTR4); experiment: Ratio of Ki at norepinephrine transporter and Ki at dopamine transporter.; assay type: protein assay; method in brief: as §2
[6] = biological target: Monoamine transporters; Norepinephrine & serotonin (Rattus norvegicus) (UniProt P31652+Q9WTR4); experiment: Ratio of Ki at norepinephrine transporter and Ki at 5-HT transporter.; assay type: protein assay; method in brief: as §2
[7] = biological target: T1, Sodium-dependent dopamine transporter; experiment: 373 Ability to inhibit high affinity uptake of [3H]DA using rat nerve endings obtained from brain regions enriched in dopamine transporter; method in brief: as §1

Chain of Sodium-dependent serotonin transporter (P31652 whole entry): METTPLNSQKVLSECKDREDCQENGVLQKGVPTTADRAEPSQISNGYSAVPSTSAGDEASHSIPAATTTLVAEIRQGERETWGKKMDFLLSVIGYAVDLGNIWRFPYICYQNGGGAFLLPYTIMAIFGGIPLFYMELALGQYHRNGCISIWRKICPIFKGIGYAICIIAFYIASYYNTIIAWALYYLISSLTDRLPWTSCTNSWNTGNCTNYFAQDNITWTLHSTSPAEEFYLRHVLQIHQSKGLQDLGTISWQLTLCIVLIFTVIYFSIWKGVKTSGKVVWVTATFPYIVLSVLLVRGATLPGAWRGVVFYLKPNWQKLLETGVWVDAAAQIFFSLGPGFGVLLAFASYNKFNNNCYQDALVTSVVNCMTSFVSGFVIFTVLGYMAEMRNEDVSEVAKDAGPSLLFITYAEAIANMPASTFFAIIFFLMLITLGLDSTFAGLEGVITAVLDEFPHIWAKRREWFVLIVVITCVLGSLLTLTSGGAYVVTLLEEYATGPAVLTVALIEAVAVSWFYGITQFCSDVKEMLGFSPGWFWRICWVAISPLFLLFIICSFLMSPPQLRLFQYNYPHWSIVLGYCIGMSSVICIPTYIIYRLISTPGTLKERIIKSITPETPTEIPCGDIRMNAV
Chain of Monoamine transporters; serotonin & dopamine (Rattus norvegicus) (P23977 whole entry, looked up): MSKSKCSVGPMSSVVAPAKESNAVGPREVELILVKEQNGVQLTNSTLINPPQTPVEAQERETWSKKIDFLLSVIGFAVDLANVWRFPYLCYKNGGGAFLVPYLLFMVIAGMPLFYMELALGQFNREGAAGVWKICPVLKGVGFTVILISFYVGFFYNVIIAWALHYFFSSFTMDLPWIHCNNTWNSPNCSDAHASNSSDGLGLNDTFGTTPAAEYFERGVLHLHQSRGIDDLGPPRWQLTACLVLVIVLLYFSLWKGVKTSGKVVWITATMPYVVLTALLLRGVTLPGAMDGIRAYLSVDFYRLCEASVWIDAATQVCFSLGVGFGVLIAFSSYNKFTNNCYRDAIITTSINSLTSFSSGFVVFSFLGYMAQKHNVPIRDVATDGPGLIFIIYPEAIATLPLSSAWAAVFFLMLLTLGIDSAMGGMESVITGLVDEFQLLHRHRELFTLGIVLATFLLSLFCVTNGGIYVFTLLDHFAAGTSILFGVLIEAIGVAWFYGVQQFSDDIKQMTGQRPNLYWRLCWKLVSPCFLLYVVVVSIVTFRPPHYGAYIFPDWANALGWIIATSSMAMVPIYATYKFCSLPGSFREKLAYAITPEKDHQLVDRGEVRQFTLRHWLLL
Chain of Monoamine transporters; serotonin & dopamine (Rattus norvegicus) (P31652 whole entry, looked up): as the sequence (P31652 whole entry) above
T1 sequence (P23977 whole entry): as the sequence (P23977 whole entry, looked up) above
Chain of Norepinephrine transporter (Q9WTR4 whole entry): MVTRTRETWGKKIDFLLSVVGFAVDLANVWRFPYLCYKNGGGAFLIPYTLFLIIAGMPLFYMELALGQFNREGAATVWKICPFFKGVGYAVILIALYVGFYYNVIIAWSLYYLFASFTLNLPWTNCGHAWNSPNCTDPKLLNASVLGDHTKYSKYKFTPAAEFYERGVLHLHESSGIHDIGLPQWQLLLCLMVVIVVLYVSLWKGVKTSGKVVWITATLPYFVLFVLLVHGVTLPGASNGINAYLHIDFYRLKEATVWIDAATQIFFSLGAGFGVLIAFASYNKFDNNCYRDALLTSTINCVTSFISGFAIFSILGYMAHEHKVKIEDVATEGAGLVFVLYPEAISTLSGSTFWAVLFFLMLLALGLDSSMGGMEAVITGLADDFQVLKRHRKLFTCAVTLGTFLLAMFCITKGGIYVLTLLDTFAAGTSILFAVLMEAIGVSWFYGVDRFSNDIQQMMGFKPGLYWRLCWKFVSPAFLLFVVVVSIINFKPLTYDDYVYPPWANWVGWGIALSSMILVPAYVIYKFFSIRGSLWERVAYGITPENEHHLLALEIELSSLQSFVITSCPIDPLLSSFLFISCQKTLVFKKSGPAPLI

SMILES	Ki [1] [nM]	Ki [2] [nM]	Ki [3] [nM]	Ratio [4]	Ratio [5]	Ratio [6]	Ki [7] [nM]
COC(=O)C1CN(C(C)=O)CC[C@@H]1c1ccc(Cl)cc1 (some centres not stated)	> 10000	> 10000	> 10000	–	–	–	–
COC(=O)C1CN(CCCF)CC[C@@H]1c1ccc(Cl)cc1 (some centres not stated)	4280	335	> 10000	> 2.3	0.08	< 0.03	–
COC(=O)C1CN(CCC(c2ccccc2)c2ccccc2)CC[C@@H]1c1ccc(Cl)cc1 (some centres not stated)	4290	4340	2690	0.63	1.01	1.61	–
COC(=O)C1CNCC[C@@H]1c1ccc(Cl)cc1 (some centres not stated)	279	7.9	434	1.56	0.03	0.02	–
COC(=O)C1CN(C(C)C)CC[C@@H]1c1ccc(Cl)cc1 (some centres not stated)	6980	1840	3740	0.54	0.26	0.49	–
COC(=O)[C@@H]1CN(Cc2ccccc2)CC[C@@H]1c1ccc(Cl)cc1	3280	2980	2190	0.67	0.91	1.36	–
Cc1noc(C2CN(C)CC[C@@H]2c2ccc(Cl)cc2)n1 (some centres not stated)	187	256	5960	31.8	1.37	0.04	–
CN1CC[C@H](c2ccc(Cl)cc2)[C@@H](CO)C1	497	198	1550	3.12	0.4	0.13	–
COC(=O)C1CN(CCCc2ccccc2)CC[C@@H]1c1ccc(Cl)cc1 (some centres not stated)	810	488	3270	4.04	0.6	0.15	–
CCOC(=O)CCN1CC[C@H](c2ccc(Cl)cc2)C(C(=O)OC)C1 (some centres not stated)	> 10000	2100	> 10000	–	< 0.21	< 0.21	–
COC(=O)C1CN(S(=O)(=O)c2ccccc2)CC[C@@H]1c1ccc(Cl)cc1 (some centres not stated)	–	16100	36100	1.85	0.83	0.45	–
OCC1CNCC[C@@H]1c1ccc(Cl)cc1 (some centres not stated)	836	69	239	0.29	0.08	0.29	–
Cc1noc(C2CNCC[C@@H]2c2ccc(Cl)cc2)n1 (some centres not stated)	–	34	373	1.97	0.18	0.09	189
COC(=O)C1CN(CCCCl)CC[C@@H]1c1ccc(Cl)cc1 (some centres not stated)	3150	441	> 10000	> 3.17	0.14	< 0.04	–
COC(=O)[C@H]1CN(CCc2ccccc2)CC[C@@H]1c1ccc(Cl)cc1	1080	142	2890	2.68	0.13	0.05	–
COC(=O)[C@@H]1CN(CCc2ccccc2)CC[C@@H]1c1ccc(Cl)cc1	1020	233	1880	1.84	0.23	0.12	–
COC(=O)C1CN(Cc2ccc(O)cc2)CC[C@@H]1c1ccc(Cl)cc1 (some centres not stated)	1620	1080	2650	1.64	0.67	0.41	–
